# Data from ChEMBL document CHEMBL4422659, “Discovery of novel 4-phenyl-2-(pyrrolidinyl)nicotinamide derivatives as potent Nav1.1 activators” (Bioorg Med Chem Lett, 2019).
# Experiments:
# [1] = molecular target: Sodium channel protein type 1 subunit alpha (Homo sapiens) (UniProt P35498); test: Activation of human Nav1.1 expressed in T-Rex-CHO cells assessed as change in decay time constant of channel currents at 1 uM at holding potential of -120 mV by automated patch-clamp electrophysiology assay relative to control; assay type: cell-based
# Method in brief: (§1)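 Human Nav1.1 stably expressed in CHO cells; inactivation current decay time constant (tau) measured on IonWorks automated patch platform; tau given as % of control; mean of N=5 unless noted, standard deviation reported.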
# [2] = molecular target: Sodium channel protein type 1 subunit alpha (Homo sapiens) (UniProt P35498); test: Activation of human Nav1.1 expressed in T-Rex-CHO cells assessed as change in decay time constant of channel currents at 3 uM at holding potential of -120 mV by automated patch-clamp electrophysiology assay relative to control; assay type: cell-based; method in brief: as §1
# [3] = molecular target: Sodium channel protein type 1 subunit alpha (Homo sapiens) (UniProt P35498); test: Activation of human Nav1.1 expressed in T-Rex-CHO cells assessed as change in decay time constant of channel currents at 10 uM at holding potential of -120 mV by automated patch-clamp electrophysiology assay relative to control; assay type: cell-based; method in brief: as §1
# [4] = molecular target: Sodium channel protein type 1 subunit alpha (Homo sapiens) (UniProt P35498); test: Activation of human Nav1.1 expressed in T-Rex-CHO cells assessed as change in top peak current at 3 uM by Q-patch assay relative to control; assay type: cell-based
# Method in brief: (§2)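 Human Nav1.1 in CHO cells, Q-patch automated patch clamp; current decay time constant (tau) and top current ratio expressed as % of control; mean of N=4 unless noted, standard deviation reported.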
# [5] = molecular target: Sodium channel protein type 1 subunit alpha (Homo sapiens) (UniProt P35498); test: Activation of human Nav1.1 expressed in T-Rex-CHO cells assessed as change in decay time constant of channel currents at 30 uM at holding potential of -120 mV by automated patch-clamp electrophysiology assay relative to control; assay type: cell-based; method in brief: as §1
# [6] = molecular target: Sodium channel protein type 1 subunit alpha (Homo sapiens) (UniProt P35498); test: Activation of human Nav1.1 expressed in T-Rex-CHO cells assessed as change in decay time constant of channel currents at 10 uM by Q-patch assay relative to control; assay type: cell-based; method in brief: as §2
# [7] = molecular target: Sodium channel protein type 1 subunit alpha (Homo sapiens) (UniProt P35498); test: Activation of human Nav1.1 expressed in T-Rex-CHO cells assessed as change in decay time constant of channel currents at 1 uM by Q-patch assay relative to control; assay type: cell-based; method in brief: as §2
# [8] = molecular target: Sodium channel protein type 1 subunit alpha (Homo sapiens) (UniProt P35498); test: Activation of human Nav1.1 expressed in T-Rex-CHO cells assessed as change in top peak current at 1 uM by Q-patch assay relative to control; assay type: cell-based; method in brief: as §2
# [9] = molecular target: Sodium channel protein type 1 subunit alpha (Homo sapiens) (UniProt P35498); test: Activation of human Nav1.1 expressed in T-Rex-CHO cells assessed as change in top peak current at 10 uM by Q-patch assay relative to control; assay type: cell-based; method in brief: as §2
# [10] = 1-octanol/water partition co-efficient, log D of the compound at pH 7.4 by chromatographic analysis; assay type: physicochemical
# [11] = Aqueous solubility of compound at pH 6.8 by UV absorbance method; assay type: physicochemical; settings: buffer
# Method in brief: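 Solubility determined at pH 6.8.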
# [12] = molecular target: Sodium channel protein type 1 subunit alpha (Homo sapiens) (UniProt P35498); test: Activation of human Nav1.1 expressed in T-Rex-CHO cells assessed as change in decay time constant of channel currents at 3 uM by Q-patch assay relative to control; assay type: cell-based; method in brief: as §2
# [13] = molecular target: Sodium channel protein type 1 subunit alpha (Homo sapiens) (UniProt P35498); test: Activation of human Nav1.1 expressed in T-Rex-CHO cells assessed as change in decay time constant of channel currents at 0.3 uM by Q-patch assay relative to control; assay type: cell-based; method in brief: as §2
# [14] = molecular target: Sodium channel protein type 3 subunit alpha (Homo sapiens) (UniProt Q9NY46); test: Activation of human Nav1.3 expressed in CHO cells assessed as change in peak current at 1 uM by Q-patch assay relative to control; assay type: cell-based
# [15] = Fraction unbound in mouse brain at 30 mg/kg, ip measured at 1 hr by LC-MS/MS analysis; assay type: ADME, organism-based
# Method in brief: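 Brain protein binding ratio determined for brain exposure study in mice given 30 mg/kg i.p., sampled at 1 h.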
# [16] = molecular target: Sodium channel protein type 8 subunit alpha (Homo sapiens) (UniProt Q9UQD0); test: Activation of human Nav1.6 expressed in T-Rex-CHO cells assessed as change in peak current at 1 uM by Q-patch assay relative to control; assay type: cell-based
# Chain of Sodium channel protein type 8 subunit alpha (Homo sapiens) (Q9UQD0 whole entry, looked up): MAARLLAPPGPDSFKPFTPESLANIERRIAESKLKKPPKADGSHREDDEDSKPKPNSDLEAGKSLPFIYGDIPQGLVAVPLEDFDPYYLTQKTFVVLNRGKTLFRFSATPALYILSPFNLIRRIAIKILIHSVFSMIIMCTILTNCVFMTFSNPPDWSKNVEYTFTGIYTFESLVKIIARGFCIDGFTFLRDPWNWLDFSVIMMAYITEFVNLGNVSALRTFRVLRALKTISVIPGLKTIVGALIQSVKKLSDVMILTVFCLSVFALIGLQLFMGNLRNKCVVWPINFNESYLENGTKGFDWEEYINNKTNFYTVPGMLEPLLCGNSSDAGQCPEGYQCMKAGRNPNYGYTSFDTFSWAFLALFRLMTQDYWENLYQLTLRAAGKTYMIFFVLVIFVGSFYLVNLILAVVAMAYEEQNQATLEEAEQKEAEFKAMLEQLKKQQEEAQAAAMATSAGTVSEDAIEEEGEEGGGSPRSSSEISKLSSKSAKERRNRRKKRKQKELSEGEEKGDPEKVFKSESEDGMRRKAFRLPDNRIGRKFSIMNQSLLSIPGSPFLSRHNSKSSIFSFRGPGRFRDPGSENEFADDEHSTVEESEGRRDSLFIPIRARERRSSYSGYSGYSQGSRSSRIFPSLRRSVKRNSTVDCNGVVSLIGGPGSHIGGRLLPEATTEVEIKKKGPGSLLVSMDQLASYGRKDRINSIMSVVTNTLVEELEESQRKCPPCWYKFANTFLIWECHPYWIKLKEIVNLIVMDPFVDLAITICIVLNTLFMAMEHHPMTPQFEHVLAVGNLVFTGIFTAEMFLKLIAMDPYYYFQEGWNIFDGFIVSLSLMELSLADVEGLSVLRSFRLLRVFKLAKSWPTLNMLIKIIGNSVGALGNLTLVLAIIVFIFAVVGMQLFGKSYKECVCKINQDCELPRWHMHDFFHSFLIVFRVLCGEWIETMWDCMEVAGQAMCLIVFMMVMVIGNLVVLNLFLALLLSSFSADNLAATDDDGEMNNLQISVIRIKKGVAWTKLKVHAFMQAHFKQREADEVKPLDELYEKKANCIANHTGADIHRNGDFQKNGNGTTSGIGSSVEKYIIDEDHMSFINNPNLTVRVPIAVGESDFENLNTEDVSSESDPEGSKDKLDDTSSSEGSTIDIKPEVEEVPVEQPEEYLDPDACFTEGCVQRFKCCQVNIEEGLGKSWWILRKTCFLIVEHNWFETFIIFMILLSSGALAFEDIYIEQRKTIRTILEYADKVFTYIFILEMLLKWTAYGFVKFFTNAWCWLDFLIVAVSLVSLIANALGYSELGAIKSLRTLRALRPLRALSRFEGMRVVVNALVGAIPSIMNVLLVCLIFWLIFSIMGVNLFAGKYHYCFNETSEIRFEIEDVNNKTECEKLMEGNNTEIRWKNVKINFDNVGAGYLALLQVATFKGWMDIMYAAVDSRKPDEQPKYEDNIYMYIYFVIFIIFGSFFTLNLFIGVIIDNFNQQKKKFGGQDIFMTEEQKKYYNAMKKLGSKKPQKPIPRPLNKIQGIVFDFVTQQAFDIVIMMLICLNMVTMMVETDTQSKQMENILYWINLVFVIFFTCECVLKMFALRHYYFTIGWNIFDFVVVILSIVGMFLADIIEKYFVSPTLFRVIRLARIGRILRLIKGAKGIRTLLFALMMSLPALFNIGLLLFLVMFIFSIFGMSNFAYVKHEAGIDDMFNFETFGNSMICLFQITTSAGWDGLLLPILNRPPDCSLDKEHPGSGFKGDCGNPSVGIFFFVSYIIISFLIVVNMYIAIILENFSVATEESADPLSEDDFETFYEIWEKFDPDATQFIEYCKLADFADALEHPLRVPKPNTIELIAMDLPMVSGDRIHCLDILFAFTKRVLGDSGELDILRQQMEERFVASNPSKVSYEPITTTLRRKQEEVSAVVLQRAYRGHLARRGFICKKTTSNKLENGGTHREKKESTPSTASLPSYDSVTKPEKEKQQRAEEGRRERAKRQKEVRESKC
# [17] = molecular target: T1, Sodium channel protein type 5 subunit alpha (Homo sapiens, UniProt Q14524); test: Activation of human Nav1.5 expressed in T-Rex-CHO cells assessed as change in decay time constant of channel currents at 1 uM at holding potential of -120 mV by automated patch-clamp electrophysiology assay relative to control; assay type: cell-based
# [18] = molecular target: Sodium channel protein type 8 subunit alpha (Homo sapiens) (UniProt Q9UQD0); test: Activation of human Nav1.6 expressed in T-Rex-CHO cells assessed as change in decay time constant of channel currents at 1 uM at holding potential of -120 mV by automated patch-clamp electrophysiology assay relative to control; assay type: cell-based
# [19] = Drug uptake in mouse brain at 30 mg/kg, ip measured at 1 hr by LC-MS/MS analysis; assay type: ADME, organism-based; settings: read-out: Drug uptake
# Method in brief: (§3)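 Mice dosed 30 mg/kg intraperitoneally; plasma and brain levels measured 1 h post-dose; brain/plasma ratio computed from total concentrations in brain and plasma.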
# [20] = molecular target: Sodium channel protein type 1 subunit alpha (Homo sapiens) (UniProt P35498); test: Activation of human Nav1.1 expressed in T-Rex-CHO cells assessed as change in decay time constant of channel currents at 0.1 uM by Q-patch assay relative to control; assay type: cell-based; method in brief: as §2
# [21] = molecular target: Sodium channel protein type 1 subunit alpha (Homo sapiens) (UniProt P35498); test: Activation of human Nav1.1 expressed in T-Rex-CHO cells assessed as change in decay time constant of channel currents at 0.3 uM at holding potential of -120 mV by automated patch-clamp electrophysiology assay relative to control; assay type: cell-based; method in brief: as §1
# human MDR1 = test: Efflux ratio of permeability across pig LLC-PK1 cells expressing human MDR1 at 1 uM after 1 hr by LC-MS/MS analysis; assay type: ADME, cell-based, Sus scrofa
# Method in brief: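 Efflux ratio measured in LLC-PK1 cells over-expressing human MDR1, substrate at 1 μM.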
# [22] = molecular target: Sodium channel protein type 3 subunit alpha (Homo sapiens) (UniProt Q9NY46); test: Activation of human Nav1.3 expressed in CHO cells assessed as change in decay time constant of channel currents at 1 uM at holding potential of -120 mV by automated patch-clamp electrophysiology assay relative to control; assay type: cell-based
# [23] = molecular target: Sodium channel protein type 2 subunit alpha (Homo sapiens) (UniProt Q99250); test: Activation of human Nav1.2 expressed in T-Rex-CHO cells assessed as change in peak current at 1 uM by Q-patch assay relative to control; assay type: cell-based
# Chain of Sodium channel protein type 2 subunit alpha (Homo sapiens) (Q99250 whole entry, looked up): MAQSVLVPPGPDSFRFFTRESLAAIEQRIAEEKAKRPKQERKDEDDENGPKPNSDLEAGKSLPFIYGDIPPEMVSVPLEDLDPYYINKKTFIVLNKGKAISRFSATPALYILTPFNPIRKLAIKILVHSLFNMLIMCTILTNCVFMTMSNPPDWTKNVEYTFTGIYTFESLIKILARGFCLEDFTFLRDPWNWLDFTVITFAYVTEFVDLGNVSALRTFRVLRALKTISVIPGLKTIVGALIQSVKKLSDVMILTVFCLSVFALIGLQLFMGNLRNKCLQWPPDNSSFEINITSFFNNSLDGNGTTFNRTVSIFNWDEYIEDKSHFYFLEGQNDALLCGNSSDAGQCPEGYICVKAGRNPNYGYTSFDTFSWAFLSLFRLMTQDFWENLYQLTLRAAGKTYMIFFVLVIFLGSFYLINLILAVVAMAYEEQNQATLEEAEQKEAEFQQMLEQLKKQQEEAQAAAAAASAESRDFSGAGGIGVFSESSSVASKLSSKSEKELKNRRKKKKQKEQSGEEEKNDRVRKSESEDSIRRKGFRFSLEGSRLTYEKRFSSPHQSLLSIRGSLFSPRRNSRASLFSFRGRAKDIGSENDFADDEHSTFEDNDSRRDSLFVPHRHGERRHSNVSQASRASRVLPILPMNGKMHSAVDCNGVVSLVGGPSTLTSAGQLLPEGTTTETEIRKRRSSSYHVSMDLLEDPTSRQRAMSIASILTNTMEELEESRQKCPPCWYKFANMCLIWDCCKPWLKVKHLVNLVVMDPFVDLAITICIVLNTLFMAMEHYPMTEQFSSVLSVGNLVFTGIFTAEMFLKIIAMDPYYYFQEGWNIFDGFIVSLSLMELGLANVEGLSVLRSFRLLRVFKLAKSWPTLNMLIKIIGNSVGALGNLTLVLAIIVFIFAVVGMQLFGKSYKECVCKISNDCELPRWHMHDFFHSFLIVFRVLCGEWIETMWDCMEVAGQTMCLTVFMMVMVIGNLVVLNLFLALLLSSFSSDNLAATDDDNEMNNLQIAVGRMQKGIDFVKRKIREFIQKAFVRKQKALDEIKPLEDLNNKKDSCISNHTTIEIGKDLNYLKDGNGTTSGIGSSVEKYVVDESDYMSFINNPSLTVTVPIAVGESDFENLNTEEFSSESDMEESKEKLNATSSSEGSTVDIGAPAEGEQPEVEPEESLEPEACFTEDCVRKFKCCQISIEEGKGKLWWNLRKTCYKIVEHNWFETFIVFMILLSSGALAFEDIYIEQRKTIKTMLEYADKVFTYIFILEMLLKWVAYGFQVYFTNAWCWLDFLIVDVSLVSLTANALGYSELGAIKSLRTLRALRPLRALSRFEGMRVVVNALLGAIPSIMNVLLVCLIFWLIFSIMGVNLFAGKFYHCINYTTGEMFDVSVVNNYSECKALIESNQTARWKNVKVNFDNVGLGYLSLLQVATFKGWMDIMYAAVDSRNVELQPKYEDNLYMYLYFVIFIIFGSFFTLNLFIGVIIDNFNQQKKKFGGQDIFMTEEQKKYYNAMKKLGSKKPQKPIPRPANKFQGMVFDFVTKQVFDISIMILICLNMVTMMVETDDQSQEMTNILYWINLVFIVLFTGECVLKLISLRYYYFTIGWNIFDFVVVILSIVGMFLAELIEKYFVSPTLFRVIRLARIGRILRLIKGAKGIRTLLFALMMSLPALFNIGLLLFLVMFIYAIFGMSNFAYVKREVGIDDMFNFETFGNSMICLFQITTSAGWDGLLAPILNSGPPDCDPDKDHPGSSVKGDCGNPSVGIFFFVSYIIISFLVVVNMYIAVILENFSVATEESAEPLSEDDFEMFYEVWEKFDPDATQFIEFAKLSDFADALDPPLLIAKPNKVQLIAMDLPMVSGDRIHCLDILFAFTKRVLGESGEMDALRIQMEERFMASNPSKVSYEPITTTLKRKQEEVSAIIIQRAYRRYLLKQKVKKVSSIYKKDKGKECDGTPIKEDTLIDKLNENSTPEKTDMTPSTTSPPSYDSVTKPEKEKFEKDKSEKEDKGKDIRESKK
# [24] = Drug uptake in mouse plasma at 30 mg/kg, ip measured at 1 hr by LC-MS/MS analysis; assay type: ADME, organism-based; method in brief: as §3
# [25] = Free drug level in mouse brain at 30 mg/kg, ip measured at 1 hr by LC-MS/MS analysis; assay type: ADME, organism-based; settings: in vivo
# Method in brief: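 Free brain concentration derived from total brain level 1 h after 30 mg/kg i.p. in mice and the brain protein binding ratio.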
# [26] = molecular target: T1, Sodium channel protein type 5 subunit alpha; test: Activation of human Nav1.5 expressed in T-Rex-CHO cells assessed as change in peak current at 1 uM by Q-patch assay relative to control; assay type: cell-based
# [27] = Ratio of drug level in brain to plasma in mouse at 30 mg/kg, ip measured at 1 hr by LC-MS/MS analysis; assay type: ADME, organism-based; settings: brain and plasma; method in brief: as §3
# [28] = molecular target: Sodium channel protein type 2 subunit alpha (Homo sapiens) (UniProt Q99250); test: Activation of human Nav1.2 expressed in T-Rex-CHO cells assessed as change in decay time constant of channel currents at 1 uM at holding potential of -120 mV by automated patch-clamp electrophysiology assay relative to control; assay type: cell-based
# [29] = molecular target: Sodium channel protein type 1 subunit alpha (Homo sapiens) (UniProt P35498); test: Activation of human Nav1.1 expressed in T-Rex-CHO cells assessed as change in decay time constant of channel currents at 0.03 uM by Q-patch assay relative to control; assay type: cell-based; method in brief: as §2
compound,measurement,setting,value
CC(C)c1ccc(NC(=O)c2c(-c3ccc(F)cc3)ncnc2N2CC[C@H](F)C2)cn1,Activity,[1],93%
same,Activity,[2],197%
CC(C)c1ccc(NC(=O)c2c(-c3ccc(Cl)cc3)ncnc2N2CCOCC2)cn1,Activity,[3],370%
same,Activity,[4],115%
same,Activity,[5],555%
same,Activity,[6],774%
same,Activity,[7],198%
same,Activity,[8],113%
same,Activity,[9],131%
same,chromatographic logD,[10],2.97
same,solubility,[11],> 100 µg/mL
same,Activity,[12],731%
same,Activity,[2],258%
CC(C)c1ccc(NC(=O)c2c(-c3ccc(Cl)cc3)ncnc2N2CCC(F)(F)C2)cn1,Activity,[3],131%
same,Activity,[2],184%
CC(C)c1ccc(NC(=O)c2c(-c3ccc(Cl)cc3)ncnc2N2CC[C@H](F)C2)cn1,Activity,[3],342%
same,Activity,[1],107%
same,Activity,[7],682%
same,Activity,[13],170%
same,Activity,[2],257%
CC(C)c1ccc(NC(=O)c2c(-c3ccc(Cl)cc3)ncnc2N2CCCCC2)cn1,Activity,[3],105%
same,Activity,[2],110%
CC(C)c1ccc(NC(=O)c2c(-c3cc(F)ccc3F)ccnc2N2CC[C@H](F)C2)cn1,Activity,[14],129%
same,Activity,[1],492%
same,Activity,[7],1900%
same,fraction unbound at 1 h,[15],0.029
same,Activity,[16],100%
same,Activity,[17],108%
same,Activity,[18],102%
same,concentration at 1 h,[19],193 ng/g
same,Activity,[20],1200%
same,Activity,[21],176%
same,"efflux ratio at 1 h, 1 µM",human MDR1,1
same,Activity,[8],144%
same,Activity,[22],826%
same,Activity,[23],94%
same,concentration at 1 h,[24],968 ng/mL
same,Drug uptake(free),[25],13 nM
same,Activity,[26],94%
same,Kp at 1 h,[27],0.2
same,Activity,[28],106%
same,Activity,[29],255%
CC(C)c1ccc(NC(=O)c2c(-c3cccc(F)c3)ncnc2N2CC[C@H](F)C2)cn1,Activity,[1],111%
same,Activity,[2],271%
CC(C)c1ccc(NC(=O)c2c(-c3cc(F)ccc3F)cncc2N2CC[C@H](F)C2)cn1,Activity,[1],124%
same,Activity,[21],92%
CCN(CC)c1ncnc(-c2ccc(Cl)cc2)c1C(=O)Nc1ccc(C(C)C)nc1,Activity,[3],74%
same,Activity,[2],96%
CC(C)c1ccc(NC(=O)c2c(-c3ccc(Cl)cc3)ncnc2N2CC[C@@H](F)C2)cn1,Activity,[3],162%
same,Activity,[2],145%
CC(C)c1ccc(NC(=O)c2c(-c3ccn(C)n3)ncnc2N2CC[C@H](F)C2)cn1,Activity,[1],80%
same,Activity,[2],87%
CC(C)c1ccc(NC(=O)c2c(-c3ccco3)ncnc2N2CC[C@H](F)C2)cn1,Activity,[1],86%
same,Activity,[2],98%
CC(C)c1ccc(NC(=O)c2c(-c3ccc(Cl)cc3)cccc2N2CCOCC2)cn1,Activity,[3],110%
same,Activity,[2],99%
CC(C)c1ccc(NC(=O)c2c(-c3ccccc3F)ncnc2N2CC[C@H](F)C2)cn1,Activity,[1],135%
same,Activity,[7],1400%
same,Activity,[13],711%
same,Activity,[2],391%
CC(C)c1ccc(NC(=O)c2c(N3CCOCC3)ccnc2-c2ccc(Cl)cc2)cn1,Activity,[3],107%
same,Activity,[2],97%
CC(C)c1ccc(NC(=O)c2c(-c3ccc(Cl)cc3)ncnc2N2CCCC2)cn1,Activity,[3],257%
same,Activity,[2],140%
CC(C)c1ccc(NC(=O)c2c(-c3ccc(Cl)cc3)ncnc2N2CCC2)cn1,Activity,[3],90%
same,Activity,[2],111%
CC(C)c1ccc(NC(=O)c2c(-c3ccc(Cl)cc3)cncc2N2CCOCC2)cn1,Activity,[3],699%
same,Activity,[2],313%
CC(C)c1ccc(NC(=O)c2c(-c3ccoc3)ncnc2N2CC[C@H](F)C2)cn1,Activity,[1],80%
same,Activity,[2],115%
CC(C)c1ccc(NC(=O)c2c(-c3ccccc3)ncnc2N2CC[C@H](F)C2)cn1,Activity,[1],102%
same,Activity,[7],332%
same,Activity,[13],255%
same,Activity,[2],302%
CC(C)c1ccc(NC(=O)c2c(-c3cc(F)cc(F)c3F)ncnc2N2CC[C@H](F)C2)cn1,Activity,[1],114%
same,Activity,[2],298%
Cc1cc(C)c(NC(=O)c2c(-c3ccc(Cl)cc3)noc2N2CCOCC2)c(C)c1,Activity,[3],102%
same,Activity,[4],86%
same,Activity,[5],138%
same,Activity,[6],179%
same,Activity,[7],113%
same,Activity,[8],92%
same,Activity,[9],86%
same,chromatographic logD,[10],3.43
same,solubility,[11],0.9 µg/mL
same,Activity,[12],120%
same,Activity,[2],99%
CC(C)c1ccc(NC(=O)c2c(-c3cc(F)ccc3F)ncnc2N2CC[C@H](F)C2)cn1,Activity,[1],260%
same,Activity,[7],1900%
same,Activity,[20],193%
same,Activity,[21],135%
same,Activity,[13],853%
same,Activity,[2],714%
same,Activity,[29],124%
CC(C)c1ccc(NC(=O)c2c(-c3ccc(Cl)cc3)ccnc2N2CCOCC2)cn1,Activity,[3],767%
same,Activity,[2],374%
